Data set [1] deals with Chaperone protein DnaK (Escherichia coli) (UniProt P0A6Y8). The data set can be described thus: Inhibition of Escherichia coli DnaK ATPase activity incubated on shaker for 10 mins followed by 30 mins incubation by malachite green reagent based colorimetric assay.
For data set [2] the target is unchanged. Nature of the data set: Inhibition of Escherichia coli DnaK ATPase activity at 200 uM incubated on shaker for 10 mins followed by 30 mins incubation by malachite green reagent based colorimetric assay.
Data set [3] relates to BT-474. Nature of the data set: Potentiation of lapatinib-induced growth inhibition of human BT474 cells at 10 uM after 72 hrs by cell titer-glo based luminescence assay. The class given is functional. Conditions: BT-474, 72 h, read-out: GI. The essentials: (§1)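 Cells were trypsinised and seeded at 5000 cells/well, then cultured 24 h at 37 °C. Compound was added at 10 µM, alone or with 1 µM lapatinib, and incubated 72 h at 37 °C. CellTiter-Glo reagent was added at a volume equal to the medium, followed by 3 min shaking and 10 min at room temperature. Luminescence (ATP) was read and normalised to the blank control group.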

Data set [4] in a line: Growth inhibition of human BT/LapR1.0 cells at 10 uM after 72 hrs by cell titer-glo based luminescence assay. Conditions: read-out: GI. The essentials:
as §1
A general note: Cellular ATP, detected with luciferase, serves as a proxy for viable cell number.

In data set [5] the test system is BT-474. Nature of the data set: Potentiation of lapatinib-induced growth inhibition of human BT474 cells assessed as coefficient of drug interaction after 72 hrs by cell titer-glo based luminescence assay. The class given is functional.
Data set [6] can be described thus: Growth inhibition of human BT474 cells at 10 uM after 72 hrs by cell titer-glo based luminescence assay. Further details: species or system BT-474. Conditions: read-out: GI. The essentials: as §1
For data set [7], the species on record is Homo sapiens. Nature of the data set: Inhibition of HSP70 in human BT/LapR1.0 cells assessed as potentiation of 1 uM of lapatinib-induced growth inhibition after 72 hrs by measuring coefficient of drug interaction by cell titer-glo based luminescence assay.
Data set [8] is filed under the species Homo sapiens. Nature of the data set: Inhibition of HSP70 in human BT/LapR1.0 cells assessed as potentiation of 1 uM of lapatinib-induced growth inhibition at 10 uM after 72 hrs by cell titer-glo based luminescence assay. The essentials:
as §1

Results on eleven compounds are retold here after ChEMBL document CHEMBL3853294, “Design, synthesis and biological evaluation of novel HSP70 inhibitors: N, N'-disubstituted thiourea derivatives” (Eur J Med Chem, 2016).

Molecules are shown by their SMILES.

Regarding `N#Cc1ccc(COC[C@H]2O[C@@H](n3c(NCc4ccc(Cl)c(Cl)c4)nc4c(N)ncnc43)[C@H](O)[C@@H]2O)cc1`, the results for the inhibition result in data set [1] and in data set [2] were “Dose-dependent effect” and 43%, respectively.
For `CC(C)(C)CC(NC(=O)/C=C/c1ccccc1)NC(=S)Nc1ccccc1` (configuration not stated), the inhibition of growth at 10 µM with BT-474 [3] stood at 84.9%. Moreover, the values for the inhibition at 72 h, 10 µM in data set [4] and in data set [6] were 34.6% and 11.3%, respectively. Also, the Activity in the data set with BT-474 [5] is 0.79; in the data set listed under Homo sapiens [7], below 1. The compound further registered an inhibition in data set [2] below 20%. Moreover, in the data set filed under Homo sapiens [8], the growth inhibition (GI) stood at 53%.
With `CNC(=S)NC(CC(C)C)NC(=O)/C=C/c1cc(OC)c(OC)c(OC)c1` (configuration not stated), the inhibition of growth at 10 µM in the data set on BT-474 [3] amounted to 79.8%. Also, the inhibition at 72 h, 10 µM in data set [4] is 13%; in data set [6] it was 10.5%. In addition, the Activity with BT-474 [5] and in the data set listed under Homo sapiens [7] was below 1 in each case. This compound had an inhibition in data set [2] below 20%. In addition, in the data set filed under Homo sapiens [8], the growth inhibition (GI) is 30.9%.
Turning to `COc1cc(/C=C/C(=O)NC(NC(=S)Nc2cccnc2)C(C)(C)C)cc(OC)c1OC` (configuration not stated), the inhibition of growth at 10 µM in the data set on BT-474 [3] is 84.7%. Moreover, the inhibition at 72 h, 10 µM turned out to be 16% in data set [4] and 10.3% in data set [6]. Also, the Activity with BT-474 [5] and in the data set listed under Homo sapiens [7] was below 1 throughout. Besides, the inhibition in data set [2] was below 20%. In the data set filed under Homo sapiens [8], the growth inhibition (GI) stood at 56%.
On to `O=C(/C=C/c1ccccc1)NC(NC(=S)Nc1ccccn1)C1CC1` (configuration not stated), for which, in the data set with BT-474 [3], the inhibition of growth at 10 µM is 78.8%. Moreover, the figures for the inhibition at 72 h, 10 µM in data set [4] and in data set [6] were 6% and 2.4%, respectively. For the same compound, the Activity in the data set on BT-474 [5] and in the data set listed under Homo sapiens [7] was below 1 in each case. The same compound registered an inhibition in data set [2] below 20%. In addition, the growth inhibition (GI) in the data set listed under Homo sapiens [8] came out at 25.2%.
Turning to `COc1cc(/C=C/C(=O)NC(CC(C)(C)C)NC(=S)Nc2cccnc2)cc(OC)c1OC` (configuration not stated), the inhibition of growth at 10 µM with BT-474 [3] worked out at 89.9%. For the same compound, the inhibition at 72 h, 10 µM is 19.3% in data set [4] and 22.1% in data set [6]. For the same compound, the Activity in the data set with BT-474 [5] was 0.81; in the data set listed under Homo sapiens [7], below 1. In data set [2], this compound returned an inhibition of 47.1%. Also, the growth inhibition (GI) in the data set listed under Homo sapiens [8] is 59.9%.
For the compound `CC(C)(C)C(NC(=O)/C=C/c1ccccc1)NC(=S)NC1CCCCC1` (configuration not stated), the inhibition of growth at 10 µM with BT-474 [3] was 85.2%. Also, the results for the inhibition at 72 h, 10 µM in data set [4] and in data set [6] were 34.3% and 13%, respectively. Moreover, the results for the Activity in the data set with BT-474 [5] and in the data set listed under Homo sapiens [7] were 0.77 and below 1, respectively. In data set [2], this compound came in with an inhibition below 20%. In addition, the growth inhibition (GI) in the data set listed under Homo sapiens [8] was found to be 47.2%.
On to `COc1cc(/C=C/C(=O)NC(CC(C)C)NC(=S)Nc2cccnc2)cc(OC)c1OC` (configuration not stated), for which the inhibition of growth at 10 µM in the data set on BT-474 [3] stood at 79.1%. Further, the inhibition at 72 h, 10 µM in data set [4] is 10.5%; in data set [6], 9.2%. For the same compound, the Activity in the data set with BT-474 [5] and in the data set filed under Homo sapiens [7] was below 1 in each case. In data set [2], this compound registered an inhibition of 38.5%. The growth inhibition (GI) in the data set filed under Homo sapiens [8] came to 54.2%.
Take `CC(C)CC(NC(=O)/C=C/c1ccccc1)NC(=S)NC1CCCCC1` (configuration not stated): in the data set on BT-474 [3], the inhibition of growth at 10 µM amounted to 84%. Also, the inhibition at 72 h, 10 µM in data set [4] came out at 19.8%; in data set [6], 13.5%. For the same compound, the results for the Activity with BT-474 [5] and in the data set listed under Homo sapiens [7] were 0.77 and below 1, respectively. In addition, in data set [2], the inhibition was found to be 58.4%. Also, the growth inhibition (GI) in the data set filed under Homo sapiens [8] is 33.4%.
For `O=C(/C=C/c1ccccc1)NC(NC(=S)Nc1ccccc1)C1CC1` (configuration not stated), the inhibition of growth at 10 µM in the data set with BT-474 [3] came to 81.4%. In addition, the figures for the inhibition at 72 h, 10 µM in data set [4] and in data set [6] were 8.7% and 3.8%, respectively. The Activity in the data set on BT-474 [5] and in the data set listed under Homo sapiens [7] was below 1 in each case. Further, the inhibition in data set [2] is below 20%. Further, in the data set filed under Homo sapiens [8], the growth inhibition (GI) came to 27.8%.
With `COc1ccc(-c2nc(-c3cc(C(F)(F)F)cc(C(F)(F)F)c3)n(Cc3ccc(C(N)=O)cc3)c2-c2ccc(OC)cc2)cc1`, the inhibition result is “Dose-dependent effect” in data set [1] and 53% in data set [2].
